ChEMBL document CHEMBL2331191, “Design and synthesis of novel 1,2,3-triazole-dithiocarbamate hybrids as potential anticancer agents” (Eur J Med Chem, 2013)
pIC50: −log10 of the molar value.

Tests used:
[1] = system: MGC-803; assay: Cell cycle arrest in human MGC803 cells assessed as accumulation at G0/G1 phase at 0.25 umol/L after 24 hrs by propidium iodide staining-based flow cytometric analysis (reference value: 43.68%); format: functional
[2] = system: MGC-803; assay: Cell cycle arrest in human MGC803 cells assessed as accumulation at G2/M phase at 1 umol/L after 12 hrs by propidium iodide staining-based flow cytometric analysis (reference value: 17.59%); format: functional
[3] = system: MGC-803; assay: Cell cycle arrest in human MGC803 cells assessed as accumulation at G2/M phase at 0.5 umol/L after 12 hrs by propidium iodide staining-based flow cytometric analysis (reference value: 17.59%); format: functional
[4] = system: MGC-803; assay: Cell cycle arrest in human MGC803 cells assessed as accumulation at G2/M phase at 0.25 umol/L after 12 hrs by propidium iodide staining-based flow cytometric analysis (reference value: 17.59%); format: functional
[5] = system: MGC-803; assay: Cell cycle arrest in human MGC803 cells assessed as accumulation at S phase at 1 umol/L after 12 hrs by propidium iodide staining-based flow cytometric analysis (reference value: 41.43%); format: functional
[6] = system: MGC-803; assay: Cell cycle arrest in human MGC803 cells assessed as accumulation at S phase at 0.5 umol/L after 12 hrs by propidium iodide staining-based flow cytometric analysis (reference value: 41.43%); format: functional
[7] = system: MGC-803; assay: Cell cycle arrest in human MGC803 cells assessed as accumulation at S phase at 0.25 umol/L after 12 hrs by propidium iodide staining-based flow cytometric analysis (reference value: 41.43%); format: functional
[8] = system: MGC-803; assay: Cell cycle arrest in human MGC803 cells assessed as accumulation at G0/G1 phase at 1 umol/L after 12 hrs by propidium iodide staining-based flow cytometric analysis (reference value: 39.17%); format: functional
[9] = system: MGC-803; assay: Cell cycle arrest in human MGC803 cells assessed as accumulation at G0/G1 phase at 0.5 umol/L after 12 hrs by propidium iodide staining-based flow cytometric analysis (reference value: 39.17%); format: functional
[10] = system: MGC-803; assay: Cell cycle arrest in human MGC803 cells assessed as accumulation at G0/G1 phase at 0.25 umol/L after 12 hrs by propidium iodide staining-based flow cytometric analysis (reference value: 39.17%); format: functional
[11] = system: MGC-803; assay: Induction of apoptosis in human MGC803 cells after 12 hrs by annexin-V-FITC/propidium iodide staining-based flow cytometric analysis; format: functional, cell-based
Outline: (§1)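 MGC-803 cells were plated at 5.0×10^4 cells/mL, held 12 h at 37 °C, then given complete medium (blank) or compound at 0, 0.25, 0.5 or 1.0 µmol/L for 12 h. Quadrants: live (annexin−/PI−), early apoptotic (annexin+/PI−), late apoptotic (annexin+/PI+), damaged (annexin−/PI+).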

[12] = system: MGC-803; assay: Induction of apoptosis in human MGC803 cells assessed as live cells at 1 umol/L after 12 hrs by annexin-V-FITC/propidium iodide staining-based flow cytometric analysis (reference value: 88.9%); format: functional; outline: as §1
[13] = system: MGC-803; assay: Induction of apoptosis in human MGC803 cells assessed as live cells at 0.5 umol/L after 12 hrs by annexin-V-FITC/propidium iodide staining-based flow cytometric analysis (reference value: 88.9%); format: functional; outline: as §1
[14] = system: MGC-803; assay: Induction of apoptosis in human MGC803 cells assessed as live cells at 0.25 umol/L after 12 hrs by annexin-V-FITC/propidium iodide staining-based flow cytometric analysis (reference value: 88.9%); format: functional; outline: as §1
[15] = system: MGC-803; assay: Induction of apoptosis in human MGC803 cells assessed as damaged cells at 1 umol/L after 12 hrs by annexin-V-FITC/propidium iodide staining-based flow cytometric analysis (reference value: 1.9%); format: functional; outline: as §1
[16] = system: MGC-803; assay: Induction of apoptosis in human MGC803 cells assessed as damaged cells at 0.5 umol/L after 12 hrs by annexin-V-FITC/propidium iodide staining-based flow cytometric analysis (reference value: 1.9%); format: functional; outline: as §1
[17] = system: MGC-803; assay: Induction of apoptosis in human MGC803 cells assessed as damaged cells at 0.25 umol/L after 12 hrs by annexin-V-FITC/propidium iodide staining-based flow cytometric analysis (reference value: 1.9%); format: functional; outline: as §1
[18] = system: MGC-803; assay: Induction of apoptosis in human MGC803 cells assessed as early apoptotic cells at 1 umol/L after 12 hrs by annexin-V-FITC/propidium iodide staining-based flow cytometric analysis (reference value: 3.7%); format: functional; outline: as §1
[19] = system: MGC-803; assay: Induction of apoptosis in human MGC803 cells assessed as early apoptotic cells at 0.5 umol/L after 12 hrs by annexin-V-FITC/propidium iodide staining-based flow cytometric analysis (reference value: 3.7%); format: functional; outline: as §1
[20] = system: MGC-803; assay: Induction of apoptosis in human MGC803 cells assessed as early apoptotic cells at 0.25 umol/L after 12 hrs by annexin-V-FITC/propidium iodide staining-based flow cytometric analysis (reference value: 3.7%); format: functional; outline: as §1
[21] = system: MGC-803; assay: Induction of apoptosis in human MGC803 cells assessed as late apoptotic cells at 1 umol/L after 12 hrs by annexin-V-FITC/propidium iodide staining-based flow cytometric analysis (reference value: 5.5%); format: functional; outline: as §1
[22] = system: MGC-803; assay: Induction of apoptosis in human MGC803 cells assessed as late apoptotic cells at 0.5 umol/L after 12 hrs by annexin-V-FITC/propidium iodide staining-based flow cytometric analysis (reference value: 5.5%); format: functional; outline: as §1
[23] = system: MGC-803; assay: Induction of apoptosis in human MGC803 cells assessed as late apoptotic cells at 0.25 umol/L after 12 hrs by annexin-V-FITC/propidium iodide staining-based flow cytometric analysis (reference value: 5.5%); format: functional; outline: as §1
[24] = system: MGC-803; assay: Ratio of 5-fluorouracil IC50 to compound IC50 for growth inhibition of human MGC803 cells; format: functional
Outline: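 The IC50 ratio uses MGC-803 values from the 72 h MTT assay: cells seeded at 5×10^3 per well, compound exposure 72 h, MTT 4 h at 37 °C, A570 read after DMSO solubilization. Triplicate wells, three experiments. IC50 values were taken from dose–response curves, with 5-fluorouracil as the reference.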

[25] = Cytotoxicity against human EC109 cells assessed as growth inhibition after 72 hrs by MTT assay; format: functional, cell-based; details: ECa-109, 72 h
Outline: (§2)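 Exponentially growing cells were seeded at 5×10^3 per well and held 24 h at 37 °C. Medium was then replaced with fresh medium containing a range of concentrations, and cells were exposed for 72 h. MTT (5 mg/mL) was added for 4 h at 37 °C, formazan was dissolved in DMSO and A570 was read. Triplicate wells per concentration, three experiments. IC50 was taken from dose–response curves of inhibition ratio.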

[26] = system: PC-3; assay: Cytotoxicity against human PC3 cells assessed as growth inhibition after 72 hrs by MTT assay; format: functional, cell-based; details: PC-3, 72 h; outline: as §2
[27] = system: MCF7; assay: Cytotoxicity against human MCF7 cells assessed as growth inhibition after 72 hrs by MTT assay; format: functional, cell-based; details: MCF7, 72 h; outline: as §2
[28] = system: MGC-803; assay: Cytotoxicity against human MGC803 cells assessed as growth inhibition after 72 hrs by MTT assay; format: functional, cell-based; details: MGC-803, 72 h; outline: as §2
[29] = system: MGC-803; assay: Cell cycle arrest in human MGC803 cells assessed as accumulation at G2/M phase at 0.25 to 1 umol/L by propidium iodide staining-based flow cytometric analysis; format: functional; details: TDE = time-dependent effect
[30] = system: MGC-803; assay: Cell cycle arrest in human MGC803 cells assessed as accumulation at G2/M phase after 12 to 24 hrs by propidium iodide staining-based flow cytometric analysis; format: functional
[31] = system: MGC-803; assay: Cell cycle arrest in human MGC803 cells assessed as accumulation at G2/M phase at 1 umol/L after 24 hrs by propidium iodide staining-based flow cytometric analysis (reference value: 15.12%); format: functional
[32] = system: MGC-803; assay: Cell cycle arrest in human MGC803 cells assessed as accumulation at G2/M phase at 0.5 umol/L after 24 hrs by propidium iodide staining-based flow cytometric analysis (reference value: 15.12%); format: functional
[33] = system: MGC-803; assay: Cell cycle arrest in human MGC803 cells assessed as accumulation at G2/M phase at 0.25 umol/L after 24 hrs by propidium iodide staining-based flow cytometric analysis (reference value: 15.12%); format: functional
[34] = system: MGC-803; assay: Cell cycle arrest in human MGC803 cells assessed as accumulation at S phase at 1 umol/L after 24 hrs by propidium iodide staining-based flow cytometric analysis (reference value: 39.56%); format: functional
[35] = system: MGC-803; assay: Cell cycle arrest in human MGC803 cells assessed as accumulation at S phase at 0.5 umol/L after 24 hrs by propidium iodide staining-based flow cytometric analysis (reference value: 39.56%); format: functional
[36] = system: MGC-803; assay: Cell cycle arrest in human MGC803 cells assessed as accumulation at S phase at 0.25 umol/L after 24 hrs by propidium iodide staining-based flow cytometric analysis (reference value: 39.56%); format: functional
[37] = system: MGC-803; assay: Cell cycle arrest in human MGC803 cells assessed as accumulation at G0/G1 phase at 1 umol/L after 24 hrs by propidium iodide staining-based flow cytometric analysis (reference value: 43.68%); format: functional
[38] = system: MGC-803; assay: Cell cycle arrest in human MGC803 cells assessed as accumulation at G0/G1 phase at 0.5 umol/L after 24 hrs by propidium iodide staining-based flow cytometric analysis (reference value: 43.68%); format: functional

CC(C)(C)OC(=O)N1CCN(C(=S)SCc2cn(Cc3ccccc3Cl)nn2)CC1
Activity [1]: 27.21% | Activity [2]: 64.1% | Activity [3]: 34.29% | Activity [4]: 22.2% | Activity [5]: 30.36% | Activity [6]: 36.01% | Activity [7]: 39.06% | Activity [8]: 11.95% | Activity [9]: 30.04% | Activity [10]: 38.7% | Activity [11]: Dose-dependent effect | Activity [12]: 54.6% | Activity [13]: 74.1% | Activity [14]: 84.8% | Activity [15]: 2.3% | Activity [16]: 2.9% | Activity [17]: 1.9% | Activity [18]: 35.1% | Activity [19]: 14.6% | Activity [20]: 7.7% | Activity [21]: 8.1% | Activity [22]: 8.4% | Activity [23]: 5.5% | Ratio IC50 [24]: 14 | pIC50 [25]: 4.92 | pIC50 [26]: 4.90 | pIC50 [27]: 5.22 | pIC50 [28]: 6.31 | Activity [29]: tde | Activity [30]: Dose-dependent effect | Activity [31]: 80.05% | Activity [32]: 68.1% | Activity [33]: 38.75% | Activity [34]: 10.67% | Activity [35]: 14.81% | Activity [36]: 34.35% | Activity [37]: 1.62% | Activity [38]: 9.13%
